# Results reported in ChEMBL document CHEMBL1151761, “Radiohalogenated prostate-specific membrane antigen (PSMA)-based ureas as imaging agents for prostate cancer” (J Med Chem, 2008).
# What was measured:
# [1] = Biodistribution in PC3 flu tumor of PSMA expressing human PC3 PIP and PSMA deficient human PC3 flu cells xenografted SCID mouse at 2 uCi, iv after 30 mins; format: ADME, organism-based; settings: in vivo, 0.5 h
# Outline: (§1)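 Male SCID mice carried subcutaneous PSMA+ PC-3 PIP (left shoulder) and PC-3 flu (right shoulder) xenografts, 1-5 × 10^6 cells in HBSS, and were used at 3-5 mm tumor diameter. Tail-vein injection of 2 µCi radioligand; four mice per time point, killed by cervical dislocation. %ID/g from a standard dilution of the dose, decay-corrected, mean ± SD; PIP tumor:organ ratios.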
# [2] = Biodistribution in large intestine of PSMA expressing human PC3 PIP and PSMA deficient human PC3 flu cells xenografted SCID mouse at 2 uCi, iv after 60 mins; format: ADME, organism-based; settings: in vivo, 1 h; outline: as §1
# [3] = Biodistribution in PC3 flu tumor of PSMA expressing human PC3 PIP and PSMA deficient human PC3 flu cells xenografted SCID mouse at 2 uCi, iv after 60 mins; format: ADME, organism-based; settings: in vivo, 1 h; outline: as §1
# [4] = molecular target: T1, Glutamate carboxypeptidase 2 (Homo sapiens, UniProt Q04609); experiment: Inhibition of PSMA in human LNCaP cell extract using [3H]NAAG by radiometric assay; format: cell-free
# T1 sequence (Q04609 whole entry): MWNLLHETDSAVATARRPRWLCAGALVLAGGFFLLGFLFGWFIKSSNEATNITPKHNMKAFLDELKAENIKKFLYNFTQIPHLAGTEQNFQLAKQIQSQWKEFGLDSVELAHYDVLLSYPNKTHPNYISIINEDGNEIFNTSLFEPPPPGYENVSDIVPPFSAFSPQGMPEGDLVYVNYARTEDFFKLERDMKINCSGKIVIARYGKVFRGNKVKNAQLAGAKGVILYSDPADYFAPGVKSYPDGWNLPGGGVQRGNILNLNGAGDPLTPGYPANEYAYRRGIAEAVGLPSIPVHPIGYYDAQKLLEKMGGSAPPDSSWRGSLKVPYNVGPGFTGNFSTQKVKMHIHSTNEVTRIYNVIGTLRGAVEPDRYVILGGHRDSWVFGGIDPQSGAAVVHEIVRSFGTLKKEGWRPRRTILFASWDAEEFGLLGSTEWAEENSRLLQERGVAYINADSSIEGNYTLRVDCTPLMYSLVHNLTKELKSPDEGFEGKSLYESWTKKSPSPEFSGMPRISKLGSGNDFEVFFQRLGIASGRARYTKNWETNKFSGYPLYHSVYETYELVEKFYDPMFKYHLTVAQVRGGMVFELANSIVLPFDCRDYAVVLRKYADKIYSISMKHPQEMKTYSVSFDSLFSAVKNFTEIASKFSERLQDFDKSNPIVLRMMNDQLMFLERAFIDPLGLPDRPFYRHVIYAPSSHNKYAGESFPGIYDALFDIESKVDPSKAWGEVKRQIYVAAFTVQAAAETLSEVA
# [5] = molecular target: T1, Glutamate carboxypeptidase 2; experiment: Inhibition of PSMA in human LNCaP cell extract using [3H]NAAG by fluorescence-based assay; format: cell-free
# [6] = Biodistribution in small intestine of PSMA expressing human PC3 PIP and PSMA deficient human PC3 flu cells xenografted SCID mouse at 2 uCi, iv after 30 mins; format: ADME, organism-based; settings: in vivo, 0.5 h; outline: as §1
# [7] = Biodistribution in large intestine of PSMA expressing human PC3 PIP and PSMA deficient human PC3 flu cells xenografted SCID mouse at 2 uCi, iv after 30 mins; format: ADME, organism-based; settings: in vivo, 0.5 h; outline: as §1
# [8] = Biodistribution in PC3 PIP tumor of PSMA expressing human PC3 PIP and PSMA deficient human PC3 flu cells xenografted SCID mouse at 2 uCi, iv after 30 mins; format: ADME, organism-based; settings: in vivo, 0.5 h; outline: as §1
# [9] = Biodistribution in small intestine of PSMA expressing human PC3 PIP and PSMA deficient human PC3 flu cells xenografted SCID mouse at 2 uCi, iv after 60 mins; format: ADME, organism-based; settings: in vivo, 1 h; outline: as §1
# [10] = Biodistribution in small intestine of PSMA expressing human PC3 PIP and PSMA deficient human PC3 flu cells xenografted SCID mouse at 2 uCi, iv after 2 hrs; format: ADME, organism-based; settings: in vivo; outline: as §1
# [11] = Biodistribution in large intestine of PSMA expressing human PC3 PIP and PSMA deficient human PC3 flu cells xenografted SCID mouse at 2 uCi, iv after 2 hrs; format: ADME, organism-based; settings: in vivo; outline: as §1
# [12] = Biodistribution in PC3 flu tumor of PSMA expressing human PC3 PIP and PSMA deficient human PC3 flu cells xenografted SCID mouse at 2 uCi, iv after 2 hrs; format: ADME, organism-based; settings: in vivo; outline: as §1
# [13] = Biodistribution in small intestine of PSMA expressing human PC3 PIP and PSMA deficient human PC3 flu cells xenografted SCID mouse at 2 uCi, iv after 5 hrs; format: ADME, organism-based; settings: in vivo; outline: as §1
# [14] = Biodistribution in large intestine of PSMA expressing human PC3 PIP and PSMA deficient human PC3 flu cells xenografted SCID mouse at 2 uCi, iv after 5 hrs; format: ADME, organism-based; settings: in vivo; outline: as §1
# [15] = Biodistribution in PC3 flu tumor of PSMA expressing human PC3 PIP and PSMA deficient human PC3 flu cells xenografted SCID mouse at 2 uCi, iv after 5 hrs; format: ADME, organism-based; settings: in vivo; outline: as §1
Compound,Drug uptake [1] [% ID/g],Drug uptake [2] [% ID/g],Drug uptake [3] [% ID/g],Ki [4] [nM],Ki [5] [nM],Drug uptake [6] [% ID/g],Drug uptake [7] [% ID/g],Drug uptake [8] [% ID/g],Drug uptake [9] [% ID/g],Drug uptake [10] [% ID/g],Drug uptake [11] [% ID/g],Drug uptake [12] [% ID/g],Drug uptake [13] [% ID/g],Drug uptake [14] [% ID/g],Drug uptake [15] [% ID/g]
O=C(O)CC[C@H](NC(=O)N[C@@H](CCCCNC(=O)c1cncc([125I])c1)C(=O)O)C(=O)O,0.8,0.6,0.6,–,–,–,–,–,–,–,–,–,–,–,–
O=C(O)CC[C@H](NC(=O)N[C@@H](CCCCNC(=O)c1ccc(F)cc1)C(=O)O)C(=O)O,–,–,–,0.256,0.194,–,–,–,–,–,–,–,–,–,–
O=C(O)CC[C@H](NC(=O)N[C@@H](CCCCNC(=O)c1ccc([125I])cc1)C(=O)O)C(=O)O,1.8,1,1.2,–,–,4.9,1.4,8.8,3.8,1.5,0.6,0.7,1.5,0.7,0.6
